Test system: U2OS
Experiment: Multiplex assay against U2OS
Type: toxicity, cell-based
Conditions: human
Summary of the method: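 At seeding, live cells were stained with Hoechst33342, BioTracker Green Microtubule Cytoskeleton Dye, MitoTracker Red and Annexin V Alexa Fluor 680. After compound addition they were imaged on a CQ1 microscope at 37°C and 5% CO2, and CellPathfinder machine-learning gating sorted them into Hoechst high-intensity objects or normal cells, with normal cells further split into healthy, pyknosed or fragmented nuclei and pyknosed cells into mitotic or apoptotic. Tubulin, mitochondrial-mass and membrane-permeability phenotypes are given as per cents of cells with healthy nuclei.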

[1] = 12 h, 1 µM, compound concentration 1 uM, replicate 1
[2] = 12 h, 1 µM, compound concentration 1 uM, replicate 2
[3] = 12 h, 10 µM, compound concentration 10 uM, replicate 1
[4] = 12 h, 10 µM, compound concentration 10 uM, replicate 2
[5] = 24 h, 1 µM, compound concentration 1 uM, replicate 1
[6] = 24 h, 1 µM, compound concentration 1 uM, replicate 2
[7] = 24 h, 10 µM, compound concentration 10 uM, replicate 1
[8] = 24 h, 10 µM, compound concentration 10 uM, replicate 2
[9] = 48 h, 1 µM, compound concentration 1 uM, replicate 1
[10] = 48 h, 1 µM, compound concentration 1 uM, replicate 2
[11] = 48 h, 10 µM, compound concentration 10 uM, replicate 1
[12] = 48 h, 10 µM, compound concentration 10 uM, replicate 2

CCc1cccc(CC)c1NC(=O)c1nn(C)c2c1CCc1cnc(Nc3ccc(N4CCN(C)CC4)cc3OC)nc1-2
Population Apoptotic (%) [1]: 70% | Population Fragmented Nuclei (%) [1]: 38% | Population Healthy Nuclei (%) [1]: 7% | Population Hoechst High Intensity Objects (%) [1]: 8% | Population Membrane Permeable-Phenotype (%) [1]: 100% | Population Mitochondria Different-Phenotype (%) [1]: 75% | Population Mitotic Cells (%) [1]: 29% | Population Normal (%) [1]: 91% | Population Pyknosed Nuclei (%) [1]: 53% | Population Tubulin-Different-Phenotype (%) [1]: 100% | Total Cell Count [1]: 159 | Population Apoptotic (%) [2]: 68% | Population Fragmented Nuclei (%) [2]: 18% | Population Healthy Nuclei (%) [2]: 12% | Population Hoechst High Intensity Objects (%) [2]: 14% | Population Membrane Permeable-Phenotype (%) [2]: 77% | Population Mitochondria Different-Phenotype (%) [2]: 100% | Population Mitotic Cells (%) [2]: 31% | Population Normal (%) [2]: 85% | Population Pyknosed Nuclei (%) [2]: 68% | Total Cell Count [2]: 87 | Population Apoptotic (%) [3]: 26% | Population Fragmented Nuclei (%) [3]: 5% | Population Healthy Nuclei (%) [3]: 80% | Population Hoechst High Intensity Objects (%) [3]: 2% | Population Membrane Permeable-Phenotype (%) [3]: 35% | Population Mitochondria Different-Phenotype (%) [3]: 54% | Population Mitotic Cells (%) [3]: 73% | Population Normal (%) [3]: 97% | Population Pyknosed Nuclei (%) [3]: 14% | Population Tubulin-Different-Phenotype (%) [3]: 95% | Total Cell Count [3]: 143 | Population Apoptotic (%) [4]: 50% | Population Fragmented Nuclei (%) [4]: 8% | Population Healthy Nuclei (%) [4]: 83% | Population Hoechst High Intensity Objects (%) [4]: 18% | Population Membrane Permeable-Phenotype (%) [4]: 22% | Population Mitochondria Different-Phenotype (%) [4]: 69% | Population Mitotic Cells (%) [4]: 50% | Population Normal (%) [4]: 81% | Population Pyknosed Nuclei (%) [4]: 8% | Population Tubulin-Different-Phenotype (%) [4]: 93% | Total Cell Count [4]: 127 | Population Apoptotic (%) [5]: 94% | Population Fragmented Nuclei (%) [5]: 30% | Population Healthy Nuclei (%) [5]: 9% | Population Hoechst High Intensity Objects (%) [5]: 20% | Population Membrane Permeable-Phenotype (%) [5]: 100% | Population Mitochondria Different-Phenotype (%) [5]: 100% | Population Mitotic Cells (%) [5]: 5% | Population Normal (%) [5]: 80% | Population Pyknosed Nuclei (%) [5]: 59% | Population Tubulin-Different-Phenotype (%) [5]: 100% | Total Cell Count [5]: 169 | Population Apoptotic (%) [6]: 92% | Population Fragmented Nuclei (%) [6]: 18% | Population Healthy Nuclei (%) [6]: 17% | Population Mitotic Cells (%) [6]: 7% | Population Pyknosed Nuclei (%) [6]: 64% | Total Cell Count [6]: 84 | Population Apoptotic (%) [7]: 53% | Population Fragmented Nuclei (%) [7]: 10% | Population Healthy Nuclei (%) [7]: 71% | Population Hoechst High Intensity Objects (%) [7]: 1% | Population Membrane Permeable-Phenotype (%) [7]: 22% | Population Mitochondria Different-Phenotype (%) [7]: 73% | Population Mitotic Cells (%) [7]: 46% | Population Normal (%) [7]: 98% | Population Pyknosed Nuclei (%) [7]: 18% | Population Tubulin-Different-Phenotype (%) [7]: 92% | Total Cell Count [7]: 196 | Population Apoptotic (%) [8]: 41% | Population Fragmented Nuclei (%) [8]: 14% | Population Healthy Nuclei (%) [8]: 69% | Population Hoechst High Intensity Objects (%) [8]: 10% | Population Membrane Permeable-Phenotype (%) [8]: 21% | Population Mitochondria Different-Phenotype (%) [8]: 75% | Population Mitotic Cells (%) [8]: 58% | Population Normal (%) [8]: 89% | Population Pyknosed Nuclei (%) [8]: 16% | Population Tubulin-Different-Phenotype (%) [8]: 94% | Total Cell Count [8]: 163

Cl.O=c1c2cccn2c2ccccc2n1CCCN1CCC(c2ccc(Cl)cc2)CC1
Population Apoptotic (%) [1]: 53% | Population Fragmented Nuclei (%) [1]: 8% | Population Healthy Nuclei (%) [1]: 77% | Population Hoechst High Intensity Objects (%) [1]: 7% | Population Membrane Permeable-Phenotype (%) [1]: 2% | Population Mitochondria Different-Phenotype (%) [1]: 55% | Population Mitotic Cells (%) [1]: 46% | Population Normal (%) [1]: 92% | Population Pyknosed Nuclei (%) [1]: 14% | Population Tubulin-Different-Phenotype (%) [1]: 39% | Total Cell Count [1]: 233 | Population Apoptotic (%) [2]: 60% | Population Fragmented Nuclei (%) [2]: 16% | Population Healthy Nuclei (%) [2]: 73% | Population Hoechst High Intensity Objects (%) [2]: 8% | Population Membrane Permeable-Phenotype (%) [2]: 0% | Population Mitochondria Different-Phenotype (%) [2]: 56% | Population Mitotic Cells (%) [2]: 40% | Population Normal (%) [2]: 91% | Population Pyknosed Nuclei (%) [2]: 9% | Population Tubulin-Different-Phenotype (%) [2]: 30% | Total Cell Count [2]: 119 | Population Apoptotic (%) [3]: 81% | Population Healthy Nuclei (%) [3]: 58% | Population Hoechst High Intensity Objects (%) [3]: 8% | Population Membrane Permeable-Phenotype (%) [3]: 61% | Population Mitotic Cells (%) [3]: 18% | Population Normal (%) [3]: 91% | Population Pyknosed Nuclei (%) [3]: 20% | Population Tubulin-Different-Phenotype (%) [3]: 99% | Total Cell Count [3]: 201 | Population Apoptotic (%) [4]: 78% | Population Fragmented Nuclei (%) [4]: 21% | Population Healthy Nuclei (%) [4]: 57% | Population Hoechst High Intensity Objects (%) [4]: 11% | Population Membrane Permeable-Phenotype (%) [4]: 74% | Population Mitochondria Different-Phenotype (%) [4]: 98% | Population Mitotic Cells (%) [4]: 21% | Population Normal (%) [4]: 89% | Population Pyknosed Nuclei (%) [4]: 21% | Population Tubulin-Different-Phenotype (%) [4]: 98% | Total Cell Count [4]: 58 | Population Apoptotic (%) [5]: 55% | Population Fragmented Nuclei (%) [5]: 9% | Population Healthy Nuclei (%) [5]: 73% | Population Hoechst High Intensity Objects (%) [5]: 4% | Population Membrane Permeable-Phenotype (%) [5]: 0% | Population Mitochondria Different-Phenotype (%) [5]: 45% | Population Mitotic Cells (%) [5]: 44% | Population Normal (%) [5]: 95% | Population Pyknosed Nuclei (%) [5]: 16% | Population Tubulin-Different-Phenotype (%) [5]: 26% | Total Cell Count [5]: 300 | Population Apoptotic (%) [6]: 25% | Population Fragmented Nuclei (%) [6]: 16% | Population Healthy Nuclei (%) [6]: 70% | Population Hoechst High Intensity Objects (%) [6]: 7% | Population Membrane Permeable-Phenotype (%) [6]: 2% | Population Mitochondria Different-Phenotype (%) [6]: 38% | Population Mitotic Cells (%) [6]: 75% | Population Normal (%) [6]: 92% | Population Pyknosed Nuclei (%) [6]: 13% | Population Tubulin-Different-Phenotype (%) [6]: 19% | Total Cell Count [6]: 147 | Population Apoptotic (%) [7]: 88% | Population Fragmented Nuclei (%) [7]: 21% | Population Healthy Nuclei (%) [7]: 45% | Population Hoechst High Intensity Objects (%) [7]: 6% | Population Membrane Permeable-Phenotype (%) [7]: 76% | Population Mitochondria Different-Phenotype (%) [7]: 96% | Population Mitotic Cells (%) [7]: 11% | Population Normal (%) [7]: 93% | Population Pyknosed Nuclei (%) [7]: 33% | Population Tubulin-Different-Phenotype (%) [7]: 100% | Total Cell Count [7]: 229 | Population Apoptotic (%) [8]: 87% | Population Fragmented Nuclei (%) [8]: 14% | Population Healthy Nuclei (%) [8]: 64% | Population Hoechst High Intensity Objects (%) [8]: 7% | Population Membrane Permeable-Phenotype (%) [8]: 72% | Population Mitochondria Different-Phenotype (%) [8]: 98% | Population Mitotic Cells (%) [8]: 12% | Population Normal (%) [8]: 92% | Population Pyknosed Nuclei (%) [8]: 20% | Population Tubulin-Different-Phenotype (%) [8]: 98% | Total Cell Count [8]: 65 | Population Apoptotic (%) [9]: 51% | Population Fragmented Nuclei (%) [9]: 6% | Population Healthy Nuclei (%) [9]: 82% | Population Hoechst High Intensity Objects (%) [9]: 4% | Population Membrane Permeable-Phenotype (%) [9]: 2% | Population Mitochondria Different-Phenotype (%) [9]: 17% | Population Mitotic Cells (%) [9]: 48% | Population Normal (%) [9]: 95% | Population Pyknosed Nuclei (%) [9]: 10% | Population Tubulin-Different-Phenotype (%) [9]: 11% | Total Cell Count [9]: 287 | Population Apoptotic (%) [10]: 62% | Population Fragmented Nuclei (%) [10]: 18% | Population Healthy Nuclei (%) [10]: 70% | Population Hoechst High Intensity Objects (%) [10]: 5% | Population Membrane Permeable-Phenotype (%) [10]: 4% | Population Mitochondria Different-Phenotype (%) [10]: 24% | Population Mitotic Cells (%) [10]: 37% | Population Normal (%) [10]: 94% | Population Pyknosed Nuclei (%) [10]: 11% | Population Tubulin-Different-Phenotype (%) [10]: 18% | Total Cell Count [10]: 131 | Population Apoptotic (%) [11]: 87% | Population Fragmented Nuclei (%) [11]: 18% | Population Healthy Nuclei (%) [11]: 28% | Population Hoechst High Intensity Objects (%) [11]: 12% | Population Membrane Permeable-Phenotype (%) [11]: 84% | Population Mitochondria Different-Phenotype (%) [11]: 100% | Population Mitotic Cells (%) [11]: 12% | Population Normal (%) [11]: 87% | Population Pyknosed Nuclei (%) [11]: 53% | Population Tubulin-Different-Phenotype (%) [11]: 100% | Total Cell Count [11]: 318 | Population Apoptotic (%) [12]: 88% | Population Fragmented Nuclei (%) [12]: 16% | Population Healthy Nuclei (%) [12]: 46% | Population Hoechst High Intensity Objects (%) [12]: 10% | Population Membrane Permeable-Phenotype (%) [12]: 67% | Population Mitochondria Different-Phenotype (%) [12]: 97% | Population Mitotic Cells (%) [12]: 11% | Population Normal (%) [12]: 89% | Population Pyknosed Nuclei (%) [12]: 36% | Population Tubulin-Different-Phenotype (%) [12]: 97% | Total Cell Count [12]: 74

— ChEMBL document CHEMBL4689842, “EUbOPEN Chemogenomics Library wave 1” (2021)
